Source: publication PMC6309585 (Investigational new drugs, 2018)

Assays:
[1] = Pharmacokinetics of BaP and RVT in plasma after oral gavage; type: in vivo, Apc^Min/+ mice; details: for half-life / Clearance (Cl) / Volume of distribution (Vd): plasma; for Clearance (Cl) / Volume of distribution (Vd): oral gavage, BaP 100 μg/kg bw, RVT 45 μg/kg bw, mean ± SE, n = 10
[2] = test system: BaP-induced colon tumors; details: orally administered RVT; mice exposed to BaP compared to BaP alone; cited from earlier work
[3] = test system: GST; assay: Glutathione-S-transferase protein expression in colon and liver; type: in vivo, Apc^Min/+ mice; details: for GST protein expression: colon, RVT and BaP administered separately, compared to no treatment group; for Glutathione-S-transferase protein expression: liver, in comparison to control mice
Outline: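 Western blot of total colon and liver protein: 10% SDS–PAGE, transfer to PVDF, mouse anti-GST and rabbit anti-GAPDH antibodies, detection with IRDye680 anti-mouse and IRDye800 anti-rabbit secondaries. GST signal was normalized to GAPDH. […] Values are mean ± SE, n = 10.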

[4] = test system: GST; assay: GST activity in colon and liver; type: in vivo, Apc^Min/+ mice; details: liver; compared to BaP alone
Outline: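 Colon and liver protein from Apc^Min/+ mice was assayed for GST activity with a commercial kit. […] Tissues were collected 60 days after exposure; n = 10 per group.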

[5] = test system: GST mRNA; assay: GST mRNA expression; type: in vivo, Apc^Min/+ mice; details: compared to the no treatment group
[6] = test system: DNA; assay: Oxidative DNA damage; type: in vivo, Apc^Min/+ mice; details: text: colon, Fig. 9B; RVT prior to and simultaneously with BaP; compared to BaP treatment only
[7] = HPLC analysis of BaP organic and aqueous metabolites in plasma, colon and liver; type: in vivo, Apc^Min/+ mice; details: colon, RVT simultaneously or prior to BaP, compared to BaP alone
[8] = test system: DNA; assay: BaP-DNA adducts by 32P-postlabeling and TLC in colon and liver; type: in vivo, Apc^Min/+ mice
[9] = test system: CYP1B1 mRNA; assay: CYP1B1 mRNA expression; type: in vivo, Apc^Min/+ mice; details: liver
[10] = test system: BaP-induced colon tumors; assay: BaP-induced colon tumors/adenomas; type: in vivo, Apc^Min/+ mice; details: RVT administration post BaP subchronic exposure; data not shown

Row | SMILES | half-life ([1]; male, ApcMin/+, mouse, po) [h] | Clearance (Cl) [1] [mL/day/kg] | Volume of distribution (Vd) [1] [L/kg] | Incidence, size and number of adenomas formed in the colon [2] | GST protein expression [3] | Glutathione-S-transferase protein expression [3] | GST activity [4] | GST mRNA expression ([5]; liver, RVT either simultaneously or prior to BaP treatment) | Base pair damage (apurinic/apyrimidinic sites) [6] | BaP aqueous metabolite levels [7] | BaP organic metabolite concentrations [7] | Stable BaP-DNA adduct concentrations [8] | CYP1B1 mRNA expression [9] | Reversal of BaP-induced carcinogenic effects (tumor count and size) [10] | Elimination rate (Kd) ([1]; male, ApcMin/+, mouse, in vivo, po) [h] | Decrease in GST mRNA expression ([5]; colon) [%]
1 | Oc1ccc(C=Cc2cc(O)cc(O)c2)cc1 [RVT, 3,5,4′-trihydroxystilbene] | 1 ± 0.011 | 1.9 ± 0.14 | 0.00044 ± 5e-05 | decrease | increased | significantly decreased | no significant changes | increase | significant reduction | increases | significantly decreased | reduced | feeble expression | failed to reverse |  | 
2 | c1ccc2c(c1)cc1ccc3cccc4ccc2c1c34 [BaP, Benzo(a)pyrene] | 1.8 ± 0.018 | 2.4 ± 0.24 | 0.00058 ± 4.5e-05 |  | increased | significantly decreased |  |  |  |  |  |  |  |  | 0.17 ± 0.06 | 50
